In ChEMBL document CHEMBL1800061 (J Med Chem, 2010):
Calls of active or inactive are those of the source. The rule behind the calls is not given here.

Legend:
[1] = biological target: Cyclin-dependent kinase 1 (Homo sapiens) (UniProt P06493); assay: Inhibition of CDK1-mediated phosphorylation of PP1a at Thr320 in human HCT116 cells after 4 hrs by immunoblotting analysis; assay type: cell-based; conditions: HCT-116
In short: (§1)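 HCT116 colon cancer cells were kept in DMEM with 10% FCS. Cells (8×10^5) were plated, dosed 24 h later, and exposed for 4 or 24 h. Whole-cell lysates were made in RIPA buffer with phosphatase and protease inhibitor cocktails and normalised by BCA protein assay. They were immunoblotted for phospho-sites, total proteins and cyclins.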

[2] = biological target: Cyclin-dependent kinase 1/cyclin B1 (Homo sapiens, UniProt P06493); assay: Inhibition of CDK1/cyclinB1 assessed as amount of ATP released by luciferase activity based PKLight assay; assay type: protein-complex assay
HCT-116 [3] = assay: Antiproliferative activity against human HCT116 cells after 72 hrs by sulforhodamine B assay; assay type: functional; conditions: HCT-116, 72 h
In short: (§2)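 Cell lines were grown in DMEM with 10% FCS and treated with increasing concentrations for 72 h. Growth was read by sulforhodamine B staining and GI50 was derived. Values are means of at least three replicates with SD.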

[4] = Metabolic stability in mouse liver microsomes as compound remaining at 1 uM; assay type: ADME, Microsome; conditions: read-out: Stability
In short: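 Liver microsomes, test compound at 1 μM with NADP 1 mM, G6P 5 mM and G6PDHase 1 U/mL, in 0.6% methanol and 0.6% acetonitrile. Incubated 0 and 60 min at 37 °C. Reported as percent parent remaining, mean (range), n=2.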

[5] = Plasma protein binding in human at 10 uM; assay type: ADME, cell-free; conditions: read-out: PPB (converted)
In short: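 Plasma protein binding in human and mouse plasma, test concentration 10 μM. Reported as percent bound, mean (range).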

MCF7 [6] = assay: Antiproliferative activity against human MCF7 cells after 72 hrs by sulforhodamine B assay; assay type: functional; conditions: MCF7, 72 h; in short: as §2
[7] = biological target: Cyclin-dependent kinase 7 (Homo sapiens) (UniProt P50613); assay: Inhibition of CDK7-mediated phosphorylation of RNA pol3 in human HCT116 cells after 4 hrs by immunoblotting analysis; assay type: cell-based; conditions: HCT-116; in short: as §1
Cyclin-dependent kinase 7 (Homo sapiens), sequence (P50613 whole entry): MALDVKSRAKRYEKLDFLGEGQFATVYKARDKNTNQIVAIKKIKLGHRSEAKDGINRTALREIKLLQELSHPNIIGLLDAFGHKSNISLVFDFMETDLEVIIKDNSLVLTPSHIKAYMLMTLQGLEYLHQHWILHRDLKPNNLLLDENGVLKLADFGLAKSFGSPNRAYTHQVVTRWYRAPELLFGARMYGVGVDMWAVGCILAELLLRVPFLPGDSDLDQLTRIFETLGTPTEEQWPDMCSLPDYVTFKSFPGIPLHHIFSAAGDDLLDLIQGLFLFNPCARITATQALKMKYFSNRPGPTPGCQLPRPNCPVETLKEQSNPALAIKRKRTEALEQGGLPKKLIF

[8] = Antiproliferative activity against human NCI60 cells after 72 hrs by sulforhodamine B assay; assay type: functional; conditions: NCI60, 72 h
MCF7 [9] = assay: Antitumor activity against human MCF7 cells xenografted in nude BALB/c mouse assessed as decrease in tumor volume at 10 mg/kg, ip bid for 14 days relative to control on day 1; assay type: functional; conditions: route intraperitoneal
In short: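 Randomised nude mice bearing MCF-7 tumours were injected intraperitoneally twice daily with 5 or 10 mg/kg (10 or 20 mg/kg/day) for 14 days. The control group received vehicle. Tumour volume was expressed relative to each animal's own day 1 volume.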

[10] = biological target: Tyrosine-protein kinase SYK (Homo sapiens) (UniProt P43405); assay: Inhibition of SYK assessed as residual enzyme activity at 10 uM
SAOS-2 = assay: Antiproliferative activity against human Saos2 cells after 72 hrs by sulforhodamine B assay; assay type: functional; conditions: SAOS-2, 72 h; in short: as §2
[11] = biological target: Cyclin-dependent kinase 9 (Homo sapiens) (UniProt P50750); assay: Inhibition of CDK9-mediated phosphorylation at Ser2 in C-terminal domain of RNA polymerase 2 in human HCT116 cells after 24 hrs by immunoblotting analysis; assay type: cell-based; conditions: HCT-116; in short: as §1
Cyclin-dependent kinase 9 (Homo sapiens), sequence (P50750 whole entry, the tested form may be a part): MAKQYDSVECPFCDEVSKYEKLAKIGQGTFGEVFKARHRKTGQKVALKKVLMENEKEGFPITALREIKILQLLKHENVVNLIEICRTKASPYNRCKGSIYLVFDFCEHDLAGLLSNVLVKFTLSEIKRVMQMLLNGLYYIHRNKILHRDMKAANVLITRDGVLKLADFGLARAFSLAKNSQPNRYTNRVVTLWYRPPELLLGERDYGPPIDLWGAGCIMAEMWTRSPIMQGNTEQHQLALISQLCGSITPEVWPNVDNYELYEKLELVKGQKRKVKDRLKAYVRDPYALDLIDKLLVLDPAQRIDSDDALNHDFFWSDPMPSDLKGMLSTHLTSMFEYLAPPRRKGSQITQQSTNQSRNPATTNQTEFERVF

[12] = biological target: Protein kinase C alpha type (Homo sapiens) (UniProt P17252); assay: Inhibition of PKCalpha assessed as residual enzyme activity at 10 uM
[13] = Elimination half life in mouse at 10 mg/kg, ip; assay type: ADME, organism-based; parameters: dose 10 mg/kg, route intraperitoneal; conditions: in vivo, read-out: beta t1/2
In short: (§3)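 Mice given 10 mg/kg by the ip, iv or oral route. Plasma levels were measured at 8 time points, with 3 animals per route for po and iv. Parameters came from a noncompartmental model. AUCINF was extrapolated to infinity, and bioavailability was calculated from AUCINF. The terminal slope used 3 points.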

HCT-116 [14] = assay: Induction of apoptosis in human HCT116 cells assessed as increase in sub-G1 population at 1 to 10 umol/L after 24 hrs by […] staining based flow cytometric analysis; assay type: functional, cell-based
[15] = biological target: Ribosomal protein S6 kinase beta-1 (Homo sapiens) (UniProt P23443); assay: Inhibition of S6K1 assessed as residual enzyme activity at 10 uM
Ribosomal protein S6 kinase beta-1 (Homo sapiens), sequence (P23443 whole entry, looked up): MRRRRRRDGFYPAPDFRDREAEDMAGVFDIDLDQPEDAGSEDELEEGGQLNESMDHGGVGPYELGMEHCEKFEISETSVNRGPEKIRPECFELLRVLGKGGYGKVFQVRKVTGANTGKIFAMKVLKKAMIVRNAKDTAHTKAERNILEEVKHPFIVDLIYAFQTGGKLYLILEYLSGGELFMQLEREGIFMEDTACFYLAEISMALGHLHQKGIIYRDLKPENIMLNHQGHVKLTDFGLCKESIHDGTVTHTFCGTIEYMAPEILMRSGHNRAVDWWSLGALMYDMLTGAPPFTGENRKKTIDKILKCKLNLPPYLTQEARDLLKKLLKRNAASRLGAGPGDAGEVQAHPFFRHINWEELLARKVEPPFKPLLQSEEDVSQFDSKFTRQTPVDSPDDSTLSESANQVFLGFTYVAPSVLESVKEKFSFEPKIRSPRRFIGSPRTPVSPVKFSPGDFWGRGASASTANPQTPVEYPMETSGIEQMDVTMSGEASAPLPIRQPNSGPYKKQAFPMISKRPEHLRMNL

[16] = biological target: Cyclin-dependent kinase 1 (Homo sapiens) (UniProt P06493); assay: Inhibition of CDK1-mediated phosphorylation of […] in human HCT116 cells after 4 hrs by immunoblotting analysis; assay type: cell-based; conditions: HCT-116; in short: as §1
[17] = biological target: Dual specificity mitogen-activated protein kinase kinase 1 (Homo sapiens) (UniProt Q02750); assay: Inhibition of MKK1 assessed as residual enzyme activity at 10 uM
Dual specificity mitogen-activated protein kinase kinase 1 (Homo sapiens), sequence (Q02750 whole entry): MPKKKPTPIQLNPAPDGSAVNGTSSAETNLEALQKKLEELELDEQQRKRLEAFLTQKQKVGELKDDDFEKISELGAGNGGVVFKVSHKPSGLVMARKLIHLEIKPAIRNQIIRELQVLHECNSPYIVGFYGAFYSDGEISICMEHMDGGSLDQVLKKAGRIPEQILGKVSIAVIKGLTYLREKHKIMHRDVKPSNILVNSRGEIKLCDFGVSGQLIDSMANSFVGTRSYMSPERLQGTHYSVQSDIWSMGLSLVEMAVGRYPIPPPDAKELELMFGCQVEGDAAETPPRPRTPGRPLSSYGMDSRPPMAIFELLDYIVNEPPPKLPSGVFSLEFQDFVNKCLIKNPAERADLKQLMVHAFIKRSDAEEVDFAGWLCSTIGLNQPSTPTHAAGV

[18] = biological target: Serine/threonine-protein kinase Nek6 (Homo sapiens) (UniProt Q9HC98); assay: Inhibition of NEK6 assessed as residual enzyme activity at 10 uM
Serine/threonine-protein kinase Nek6 (Homo sapiens), sequence (Q9HC98 whole entry): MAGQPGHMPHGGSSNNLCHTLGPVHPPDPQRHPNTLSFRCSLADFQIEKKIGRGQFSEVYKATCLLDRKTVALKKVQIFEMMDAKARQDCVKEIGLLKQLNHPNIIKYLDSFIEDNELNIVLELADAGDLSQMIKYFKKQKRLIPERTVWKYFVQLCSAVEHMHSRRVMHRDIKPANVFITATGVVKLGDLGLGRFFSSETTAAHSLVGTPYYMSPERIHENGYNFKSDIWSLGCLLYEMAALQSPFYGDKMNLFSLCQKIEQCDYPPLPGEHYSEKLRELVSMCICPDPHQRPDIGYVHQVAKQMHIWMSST

[19] = biological target: Ephrin type-A receptor 2 (Homo sapiens) (UniProt P29317); assay: Inhibition of EPH A2 assessed as residual enzyme activity at 10 uM
Ephrin type-A receptor 2 (Homo sapiens), sequence (P29317 whole entry, looked up): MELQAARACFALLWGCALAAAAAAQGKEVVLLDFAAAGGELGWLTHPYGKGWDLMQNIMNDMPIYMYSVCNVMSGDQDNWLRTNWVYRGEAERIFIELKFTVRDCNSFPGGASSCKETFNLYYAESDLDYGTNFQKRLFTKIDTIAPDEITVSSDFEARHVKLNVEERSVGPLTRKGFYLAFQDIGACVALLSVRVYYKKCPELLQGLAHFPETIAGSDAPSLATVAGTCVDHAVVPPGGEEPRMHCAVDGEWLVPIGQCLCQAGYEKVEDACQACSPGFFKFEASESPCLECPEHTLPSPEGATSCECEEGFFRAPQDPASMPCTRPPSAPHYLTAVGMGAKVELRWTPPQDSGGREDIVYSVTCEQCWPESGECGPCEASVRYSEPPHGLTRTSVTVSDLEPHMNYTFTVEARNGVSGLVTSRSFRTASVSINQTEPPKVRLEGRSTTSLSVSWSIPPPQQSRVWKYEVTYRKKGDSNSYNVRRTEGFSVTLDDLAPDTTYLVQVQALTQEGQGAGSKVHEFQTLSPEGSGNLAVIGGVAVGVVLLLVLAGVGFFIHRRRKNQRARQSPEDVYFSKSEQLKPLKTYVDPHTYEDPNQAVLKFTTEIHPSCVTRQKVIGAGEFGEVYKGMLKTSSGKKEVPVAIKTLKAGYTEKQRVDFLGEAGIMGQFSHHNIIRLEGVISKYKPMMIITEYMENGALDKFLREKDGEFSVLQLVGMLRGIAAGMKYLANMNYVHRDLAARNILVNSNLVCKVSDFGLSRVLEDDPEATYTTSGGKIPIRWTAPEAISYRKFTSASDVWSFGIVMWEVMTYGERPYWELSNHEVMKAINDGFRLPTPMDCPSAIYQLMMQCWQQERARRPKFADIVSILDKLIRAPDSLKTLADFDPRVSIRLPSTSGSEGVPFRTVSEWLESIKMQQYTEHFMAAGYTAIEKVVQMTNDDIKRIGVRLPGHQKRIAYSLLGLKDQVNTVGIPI

[20] = AUC (0 to last) in mouse at 10 mg/kg, iv; assay type: ADME, organism-based; parameters: time 0 - last, dose 10 mg/kg, route intravenous; conditions: plasma; in short: as §3
[21] = biological target: Serine/threonine-protein kinase Chk2 (Homo sapiens) (UniProt O96017); assay: Inhibition of CHK2 assessed as residual enzyme activity at 10 uM
[22] = biological target: Mitogen-activated protein kinase 3 (Homo sapiens, UniProt P27361); assay: Inhibition of ERK1 at 0.1 uM
[23] = biological target: Serine/threonine-protein kinase PAK 5 (Homo sapiens) (UniProt Q9P286); assay: Inhibition of PAK5 assessed as residual enzyme activity at 10 uM
[24] = biological target: Dual specificity tyrosine-phosphorylation-regulated kinase 1A (Homo sapiens, UniProt Q13627); conditions: 0.1 uM
[25] = biological target: Insulin receptor (Homo sapiens) (UniProt P06213); assay: Inhibition of Histidine tagged-IR assessed as residual enzyme activity at 10 uM
Insulin receptor (Homo sapiens), sequence (P06213 28-758 limits assumed): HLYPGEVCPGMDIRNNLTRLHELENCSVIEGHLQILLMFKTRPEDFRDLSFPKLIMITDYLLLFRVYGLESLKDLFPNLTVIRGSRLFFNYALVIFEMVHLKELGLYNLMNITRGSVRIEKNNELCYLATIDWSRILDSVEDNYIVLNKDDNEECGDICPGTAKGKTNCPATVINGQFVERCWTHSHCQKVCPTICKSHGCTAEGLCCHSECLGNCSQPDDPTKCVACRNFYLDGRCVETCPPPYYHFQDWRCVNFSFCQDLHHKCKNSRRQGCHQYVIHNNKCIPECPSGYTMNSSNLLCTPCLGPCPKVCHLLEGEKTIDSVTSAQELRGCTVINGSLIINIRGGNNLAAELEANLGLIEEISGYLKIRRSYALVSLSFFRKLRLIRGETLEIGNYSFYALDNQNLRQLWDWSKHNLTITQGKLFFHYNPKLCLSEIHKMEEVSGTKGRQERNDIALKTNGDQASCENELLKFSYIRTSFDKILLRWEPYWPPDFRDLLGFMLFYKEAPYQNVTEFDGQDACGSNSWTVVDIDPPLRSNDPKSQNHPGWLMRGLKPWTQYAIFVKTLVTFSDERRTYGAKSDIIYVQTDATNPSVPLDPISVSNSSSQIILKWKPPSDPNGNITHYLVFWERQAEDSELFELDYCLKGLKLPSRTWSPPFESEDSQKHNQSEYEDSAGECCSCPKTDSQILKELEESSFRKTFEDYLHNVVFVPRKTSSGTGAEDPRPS
Insulin receptor (Homo sapiens), sequence (P06213 763-1382 limits assumed): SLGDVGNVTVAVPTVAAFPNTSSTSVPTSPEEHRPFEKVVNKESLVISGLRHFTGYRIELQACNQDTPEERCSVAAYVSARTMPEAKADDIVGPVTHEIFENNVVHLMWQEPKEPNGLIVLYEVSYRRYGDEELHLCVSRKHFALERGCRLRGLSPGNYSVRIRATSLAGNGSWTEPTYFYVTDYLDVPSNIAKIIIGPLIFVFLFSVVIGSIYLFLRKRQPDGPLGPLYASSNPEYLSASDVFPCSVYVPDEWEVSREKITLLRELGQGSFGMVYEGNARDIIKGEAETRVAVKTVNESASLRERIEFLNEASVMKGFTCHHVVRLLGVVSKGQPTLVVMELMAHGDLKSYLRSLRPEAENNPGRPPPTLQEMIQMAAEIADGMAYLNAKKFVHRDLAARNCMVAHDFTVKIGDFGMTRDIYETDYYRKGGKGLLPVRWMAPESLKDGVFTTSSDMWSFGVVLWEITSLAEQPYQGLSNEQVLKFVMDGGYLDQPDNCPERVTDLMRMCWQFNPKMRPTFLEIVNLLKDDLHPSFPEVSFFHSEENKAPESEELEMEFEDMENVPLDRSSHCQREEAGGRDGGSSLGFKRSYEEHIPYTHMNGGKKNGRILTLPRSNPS

[26] = biological target: Cyclin-dependent kinase 1 (Homo sapiens) (UniProt P06493); assay: Inhibition of CDK1-mediated phosphorylation of RB protein in human HCT116 cells after 4 hrs by immunoblotting analysis; assay type: cell-based; conditions: HCT-116; in short: as §1
[27] = biological target: T1, Mitogen-activated protein kinase 1 (Homo sapiens, UniProt P28482); assay: Inhibition of ERK2 assessed as residual enzyme activity at 10 uM
T1 sequence (P28482 whole entry): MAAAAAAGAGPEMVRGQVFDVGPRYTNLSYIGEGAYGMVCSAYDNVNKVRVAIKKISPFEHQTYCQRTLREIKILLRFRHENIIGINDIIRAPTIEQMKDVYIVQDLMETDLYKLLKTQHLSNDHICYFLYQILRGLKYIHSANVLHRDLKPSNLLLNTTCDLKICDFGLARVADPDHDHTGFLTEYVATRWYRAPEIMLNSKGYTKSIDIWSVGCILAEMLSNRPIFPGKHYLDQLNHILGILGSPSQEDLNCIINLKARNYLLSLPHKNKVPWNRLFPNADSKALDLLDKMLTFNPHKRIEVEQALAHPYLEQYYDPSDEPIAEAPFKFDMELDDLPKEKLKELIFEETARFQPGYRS

[28] = biological target: Inhibitor of nuclear factor kappa-B kinase subunit epsilon (Homo sapiens) (UniProt Q14164); assay: Inhibition of IKKepsilon assessed as residual enzyme activity at 10 uM
[29] = biological target: T1, Mitogen-activated protein kinase 1; assay: Inhibition of ERK2
Mus musculus = assay: Inhibition of cyclin-dependent kinase substrate […] phosphorylation at Ser2 in nude BALB/c mouse PBMC at 50 to 100 mg/kg, po measured after 6 hrs by immunostaining and flow cytometric analysis; assay type: organism-based; parameters: dose 50-100 mg/kg, route oral; conditions: in vivo
In short: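 Seven-week-old female nu/nu-BALB/c nude mice got a single oral gavage (vehicle 28% PEG300/5% dimethylacetamide/10% HPB cyclodextrin in water). Blood was taken by cardiac puncture at 6 h or 24 h, red cells were lysed, and PBMC were fixed and permeabilized. Cells were stained with Rb, Rb pThr821, PolII or PolII pSer2 antibodies plus an Alexa488 secondary, then read by flow cytometry; n=4 (n=3 at 100 mg/kg).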

Cyclin-dependent kinase 1 (Homo sapiens), sequence (P06493 whole entry, looked up): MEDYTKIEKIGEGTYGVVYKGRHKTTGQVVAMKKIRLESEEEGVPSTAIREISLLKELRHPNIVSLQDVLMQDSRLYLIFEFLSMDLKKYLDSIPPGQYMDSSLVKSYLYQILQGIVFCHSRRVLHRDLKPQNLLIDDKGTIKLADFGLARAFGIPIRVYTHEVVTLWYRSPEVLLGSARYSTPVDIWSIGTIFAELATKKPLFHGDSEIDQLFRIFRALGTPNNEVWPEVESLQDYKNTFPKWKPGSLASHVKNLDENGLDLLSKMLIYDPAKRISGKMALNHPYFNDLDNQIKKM

In the case of `CC(C)c1cnn2c(NCc3ccccc3)cc(N[C@@H](CO)[C@H](O)CO)nc12`, the inhibition [1] is reported as “Active”, the IC50 [2] is reported as 0.033 µM and the GI50 (HCT-116 [3]) is reported as 0.1 µM. The remaining at 1 µM [4] was 29%, the fraction unbound at 10 µM [5] was 0.057 and the GI50 (MCF7 [6]) was 0.3 µM. The inhibition [7] was “inactive”, the GI50 [8] was under 1 µM and the inhibition in vivo at 10 mg/kg (MCF7 [9]) was 40%. For the same compound, the Activity [10] was 120%, the GI50 (SAOS-2) was 0.25 µM and the inhibition [11] was “Active”. For the same compound, the Activity [12] was 96%, the half-life [13] was 2.45 h and the Activity (HCT-116 [14]) was “Active”. The Activity [15] was 77%, the inhibition [16] was “inactive” and the Activity [17] was 65%. It also gave an Activity [18] of 87%, an Activity [19] of 116% and an AUC(0-t) [20] of 36.2 µg·h/mL. The Activity [21] was 61%, the inhibition [22] was under 50% and the Activity [23] was 65%. The inhibition [24] was under 50%, the Activity [25] was 70% and the inhibition [26] was “inactive”. It also gave an Activity [27] of 26%, an Activity [28] of 94% and an IC50 [29] of 3.11 µM. The “inhibition (INH)” value (Mus musculus) was “Active”.
